The values below come from ChEMBL document CHEMBL1240405, “Activity of a new cephalosporin, CXA-101 (FR264205), against beta-lactam-resistant Pseudomonas aeruginosa mutants selected in vitro and after antipseudomonal treatment of intensive care unit patients” (2010).

A word on the MIC: it is the least concentration at which growth counts as inhibited. Low readings indicate inhibition by little substance, high ones a need for much substance.

Holding throughout (assay type): functional
For assay [1], the system named is Pseudomonas aeruginosa. Kind of assay: Antimicrobial activity against beta-lactam resistant Pseudomonas aeruginosa PAO1 by broth microdilution method. Put shortly:
(§1)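 Broth microdilution MICs per CLSI M100-S18, over 0.12 to 256 μg/ml. Strains are PAO1 and its mutants. oprD mutants were selected overnight on Mueller-Hinton agar with 4 μg/ml imipenem, passaged antibiotic-free, then confirmed by oprD amplification and sequencing. PAO1 and ATCC 27853 were run alongside as quality controls.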

The subject of assay [2] is Pseudomonas aeruginosa. Kind of assay: Antimicrobial activity against beta-lactam resistant Pseudomonas aeruginosa PAO1 deficient in ampD and ampDh3 gene selected in vitro after antipseudomonal treatment of intensive care unit patient by broth microdilution method. Put shortly:
as §1
(Dilution methods test growth across graded concentrations, often in twofold steps.)

The subject of assay [3] is Pseudomonas aeruginosa. As to the kind of experiment: Antimicrobial activity against beta-lactam resistant Pseudomonas aeruginosa PAO1 deficient in ampD, […] gene selected in vitro after antipseudomonal treatment of intensive care unit patient by broth microdilution method. Put shortly: as §1
For assay [4], the system named is Pseudomonas aeruginosa. Kind of assay: Antimicrobial activity against beta-lactam resistant Pseudomonas aeruginosa PAO1 deficient in ampD and dacB gene selected in vitro after antipseudomonal treatment of intensive care unit patient by broth microdilution method. Put shortly: as §1
Assay [5] has as its system Pseudomonas aeruginosa. As to the kind of experiment: Antimicrobial activity against beta-lactam resistant Pseudomonas aeruginosa PAOD2 harboring oprD spontaneous mutant selected in vitro after antipseudomonal treatment of intensive care unit patient by broth microdilution method. Put shortly:
as §1

In assay [6] the test system is Pseudomonas aeruginosa. Kind of assay: Antimicrobial activity against beta-lactam resistant Pseudomonas aeruginosa PAOD3 harboring oprD spontaneous mutant selected in vitro after antipseudomonal treatment of intensive care unit patient by broth microdilution method. Put shortly: as §1
The test system of assay [7] is Pseudomonas aeruginosa. As to the kind of experiment: Antimicrobial activity against beta-lactam resistant Pseudomonas aeruginosa PAOD1 harboring oprD spontaneous mutant and deficient in ampD gene selected in vitro after antipseudomonal treatment of intensive care unit patient by broth microdilution method. Put shortly:
as §1

The test system of assay [8] is Pseudomonas aeruginosa. Kind of assay: Antimicrobial activity against beta-lactam resistant beta-lactam resistant Pseudomonas aeruginosa PAOD3 harboring oprD spontaneous mutant and deficient in ampD gene selected in vitro after antipseudomonal treatment of intensive care unit patient by broth microdilution method. Put shortly:
as §1

Assay [9] deals with Pseudomonas aeruginosa. Kind of assay: Antimicrobial activity against beta-lactam resistant Pseudomonas aeruginosa PAOD1 harboring oprD spontaneous mutant and deficient in dacB gene selected in vitro after antipseudomonal treatment of intensive care unit patient by broth microdilution method. Put shortly:
as §1

Assay [10] deals with Pseudomonas aeruginosa. As to the kind of experiment: Antimicrobial activity against beta-lactam resistant Pseudomonas aeruginosa PAOD2 harboring oprD spontaneous mutant and deficient in dacB gene selected in vitro after antipseudomonal treatment of intensive care unit patient by broth microdilution method. Put shortly: as §1
The test system of assay [11] is Pseudomonas aeruginosa. Kind of assay: Antimicrobial activity against beta-lactam resistant Pseudomonas aeruginosa PAOD3 harboring oprD spontaneous mutant and deficient in dacB gene selected in vitro after antipseudomonal treatment of intensive care unit patient by broth microdilution method. Put shortly:
as §1

In assay [12] the test system is Pseudomonas aeruginosa. Kind of assay: Antimicrobial activity against beta-lactam resistant Pseudomonas aeruginosa PA01 deficient in dacB gene by broth microdilution method. Put shortly:
as §1

Assay [13] has as its system Pseudomonas aeruginosa. Kind of assay: Induction of ampC expression in beta-lactam resistant Pseudomonas aeruginosa PAO1 at 50 ug/mL. Put shortly: (§2)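 ampC expression measured by real-time RT-PCR in PAO1 and its mutants, under basal conditions and after induction with 50 μg/ml cefoxitin.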
Assay [14] relates to Pseudomonas aeruginosa. Kind of assay: Induction of ampC expression in beta-lactam resistant Pseudomonas aeruginosa PAO1 deficient in ampD gene selected in vitro after antipseudomonal treatment of intensive care unit patient at 50 ug/mL. Put shortly: as §2
Assay [15] concerns Pseudomonas aeruginosa. Kind of assay: Induction of ampC expression in beta-lactam resistant Pseudomonas aeruginosa PAO1 deficient in ampD and ampDh3 gene selected in vitro after antipseudomonal treatment of intensive care unit patient at 50 ug/mL. Put shortly:
as §2

For assay [16], the system named is Pseudomonas aeruginosa. Kind of assay: Induction of ampC expression in beta-lactam resistant Pseudomonas aeruginosa PAO1 deficient in ampD, […] gene selected in vitro after antipseudomonal treatment of intensive care unit patient at 50 ug/mL. Put shortly: as §2
Assay [17] concerns Pseudomonas aeruginosa. As to the kind of experiment: Induction of ampC expression in beta-lactam resistant Pseudomonas aeruginosa PA01 deficient in dacB gene at 50 ug/mL. Put shortly: as §2
The test system of assay [18] is Pseudomonas aeruginosa. As to the kind of experiment: Induction of ampC expression in beta-lactam resistant Pseudomonas aeruginosa PAO1 deficient in ampD and dacB gene selected in vitro after antipseudomonal treatment of intensive care unit patient at 50 ug/ml. Put shortly: as §2
Assay [19] deals with Pseudomonas aeruginosa. Kind of assay: Antimicrobial activity against beta-lactam resistant Pseudomonas aeruginosa PAO1 deficient in ampD gene selected in vitro after antipseudomonal treatment of intensive care unit patient by broth microdilution method. Put shortly: as §1
In assay [20] the test system is Pseudomonas aeruginosa. As to the kind of experiment: Antimicrobial activity against beta-lactam resistant Pseudomonas aeruginosa PAOD1 harboring oprD spontaneous mutant selected in vitro after antipseudomonal treatment of intensive care unit patient by broth microdilution method. Put shortly: as §1
Assay [21] has as its system Pseudomonas aeruginosa. As to the kind of experiment: Antimicrobial activity against beta-lactam resistant Pseudomonas aeruginosa PAOD2 harboring oprD spontaneous mutant and deficient in ampD gene by selected in vitro after antipseudomonal treatment of intensive care unit patient by broth microdilution method. Put shortly:
as §1

Assay [22] concerns Pseudomonas aeruginosa. As to the kind of experiment: Antimicrobial activity against Pseudomonas aeruginosa clinical isolate assessed as resistant isolates selected in vitro after antipseudomonal treatment of intensive care unit patient by CLSI method.

Converted amounts (≈) assume the structure as drawn.

For the compound `CO/N=C(\C(=O)N[C@@H]1C(=O)N2C(C(=O)[O-])=C(C[N+]3(C)CCCC3)CS[C@H]12)c1csc(N)n1`, the MIC in the assay on Pseudomonas aeruginosa [1] amounted to 2 µg/mL (≈ 4.16 µM); in the assay with Pseudomonas aeruginosa [2], 8 µg/mL (≈ 16.6 µM); in the assay on Pseudomonas aeruginosa [3], 8 µg/mL (≈ 16.6 µM); against Pseudomonas aeruginosa [4], 32 µg/mL (≈ 66.6 µM); in the assay on Pseudomonas aeruginosa [5], 2 µg/mL (≈ 4.16 µM); against Pseudomonas aeruginosa [6] it was 2 µg/mL (≈ 4.16 µM). The MIC in the assay with Pseudomonas aeruginosa [7] is 4 µg/mL (≈ 8.32 µM); with Pseudomonas aeruginosa [8] it was 8 µg/mL (≈ 16.6 µM); against Pseudomonas aeruginosa [9], 32 µg/mL (≈ 66.6 µM); against Pseudomonas aeruginosa [10] it was 32 µg/mL (≈ 66.6 µM); with Pseudomonas aeruginosa [11] it was 32 µg/mL (≈ 66.6 µM); with Pseudomonas aeruginosa [12], 16 µg/mL (≈ 33.3 µM).

For `C[C@H]1[C@H](NC(=O)/C(=N\OC(C)(C)C(=O)O)c2csc(N)n2)C(=O)N1S(=O)(=O)O` [AZTREONAM], the MIC against Pseudomonas aeruginosa [1] amounted to 4 µg/mL (≈ 9.19 µM); against Pseudomonas aeruginosa [2], 32 µg/mL (≈ 73.5 µM); against Pseudomonas aeruginosa [3] it was 32 µg/mL (≈ 73.5 µM); with Pseudomonas aeruginosa [4], 128 µg/mL (≈ 294 µM); in the assay on Pseudomonas aeruginosa [5], 4 µg/mL (≈ 9.19 µM); against Pseudomonas aeruginosa [6] it was 4 µg/mL (≈ 9.19 µM). Further, the MIC against Pseudomonas aeruginosa [7] was determined as 8 µg/mL (≈ 18.4 µM); against Pseudomonas aeruginosa [8], 8 µg/mL (≈ 18.4 µM); against Pseudomonas aeruginosa [9] it was 32 µg/mL (≈ 73.5 µM); against Pseudomonas aeruginosa [10], 32 µg/mL (≈ 73.5 µM); against Pseudomonas aeruginosa [11], 32 µg/mL (≈ 73.5 µM); in the assay with Pseudomonas aeruginosa [12], 32 µg/mL (≈ 73.5 µM).

Turning to `CO[C@@]1(NC(=O)Cc2cccs2)C(=O)N2C(C(=O)O)=C(COC(N)=O)CS[C@@H]21` [CEFOXITIN], the “fold change (FC)” value in the assay on Pseudomonas aeruginosa [13] came to 50; with Pseudomonas aeruginosa [14] it was 134; in the assay on Pseudomonas aeruginosa [15], 1014; with Pseudomonas aeruginosa [16] it was 1105; in the assay with Pseudomonas aeruginosa [17] it was 232; in the assay on Pseudomonas aeruginosa [18], 1950.

For `CC(C)(O/N=C(\C(=O)N[C@@H]1C(=O)N2C(C(=O)[O-])=C(C[n+]3ccccc3)CS[C@H]12)c1csc(N)n1)C(=O)O` [CEFTAZIDIME], the MIC against Pseudomonas aeruginosa [1] came out at 2 µg/mL (≈ 3.66 µM); in the assay with Pseudomonas aeruginosa [19], 8 µg/mL (≈ 14.6 µM); with Pseudomonas aeruginosa [2], 32 µg/mL (≈ 58.5 µM); against Pseudomonas aeruginosa [3], 32 µg/mL (≈ 58.5 µM); in the assay on Pseudomonas aeruginosa [4] it was 128 µg/mL (≈ 234 µM); in the assay on Pseudomonas aeruginosa [20] it was 2 µg/mL (≈ 3.66 µM). Also, the MIC in the assay with Pseudomonas aeruginosa [5] is 2 µg/mL (≈ 3.66 µM); in the assay on Pseudomonas aeruginosa [6], 2 µg/mL (≈ 3.66 µM); against Pseudomonas aeruginosa [7], 16 µg/mL (≈ 29.3 µM); with Pseudomonas aeruginosa [21], 16 µg/mL (≈ 29.3 µM); with Pseudomonas aeruginosa [8] it was 16 µg/mL (≈ 29.3 µM); with Pseudomonas aeruginosa [9], 32 µg/mL (≈ 58.5 µM). The MIC in the assay with Pseudomonas aeruginosa [10], in the assay on Pseudomonas aeruginosa [11] and against Pseudomonas aeruginosa [12] was 32 µg/mL (≈ 58.5 µM) each time. The Activity in the assay on Pseudomonas aeruginosa [22] is on record as 81%.
